Laboratory results from PMC4861071 (Chemical communications (Cambridge, England), 2016).
Where two headings read alike, the source gives them in different places.

Experiments:
[1] = tested on: human renal Caki-1 cancer cell line; assay: Cell viability; format: cell-based; settings: read-out: IC50 Caki-1; 72 h incubation; dissolved in 1% DMSO, diluted with water
Outline: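 Growth inhibition measured by BluePresto assay in human renal Caki-1 cancer cells, run in parallel with human colon HCT 116 and DLD1 cancer lines and non-tumorigenic HEK-293T cells. Cells were exposed to test compound for 72 h. Compounds were dissolved in 1% DMSO and diluted with water before addition to the culture medium. Cisplatin reference was dissolved in water.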

[2] = tested on: thioredoxin reductase (TrRx); assay: Thioredoxin reductase activity in treated Caki-1 cells; format: cell-based, human; settings: 5 µM, 24 hour incubation
Outline: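 Caki-1 cells were incubated with 5 µM test compound or 0.1% DMSO vehicle for 5, 12 and 24 h. Endogenous thioredoxin reductase activity was then assayed in soluble whole-cell lysates. Percent inhibition is relative to vehicle-treated cells at 24 h.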

[3] = tested on: human renal Caki-1 cancer cell line; settings: read-out: IC50 Caki-1; cisplatin dissolved in H2O; ref [24]; cited from earlier work
[4] = tested on: non-tumorigenic human embryonic kidney cell lines HEK-293T; settings: read-out: IC50 HEK-293T; cisplatin dissolved in H2O; ref [24]; cited from earlier work
[5] = tested on: plasmid (pBR322) DNA; settings: cited from earlier work

CC(C)c1cccc(C(C)C)c1-n1ccn(-c2c(C(C)C)cccc2C(C)C)[c]1=[Au][Cl] [compound 1, [(IPr)AuCl]]
IC50 [1]: 27.1 ± 2 µM | inhibition of thioredoxin reductase activity [2]: 17%

[Ru(p-cymene)Cl2(μ-dppm)Au(IPr)]ClO4 [compound 13]
IC50 [1]: 5.2 ± 0.9 µM | inhibition of thioredoxin reductase activity [2]: 63%

N.N.[Cl][Pt][Cl] [cisplatin]
IC50 [3]: 29 ± 4.11 µM | IC50 [4]: 3.27 ± 0.13 µM

[Ru(p-cymene)Cl2(μ-dppm)AuCl] [compound 7]
interaction with plasmid (pBR322) DNA ([5]; previously described compounds, ref [26]): lack of interaction

[Ru(p-cymene)Cl2(η^1-dppm)] [compound 9]
IC50 [1]: 35.6 ± 3.7 µM | inhibition of thioredoxin reductase activity [2]: 44% | interaction with plasmid DNA ([5]; ref [31]): weakly reduced supercoiling in plasmid DNA
